Assay results gathered from unrelated publications.
Protocols differ between the studies behind these lines.
Target: Serine/threonine-protein kinase D3 (PRKD3, Homo sapiens, UniProt O94806)
Sequence (O94806 1-890, as in one of the studies): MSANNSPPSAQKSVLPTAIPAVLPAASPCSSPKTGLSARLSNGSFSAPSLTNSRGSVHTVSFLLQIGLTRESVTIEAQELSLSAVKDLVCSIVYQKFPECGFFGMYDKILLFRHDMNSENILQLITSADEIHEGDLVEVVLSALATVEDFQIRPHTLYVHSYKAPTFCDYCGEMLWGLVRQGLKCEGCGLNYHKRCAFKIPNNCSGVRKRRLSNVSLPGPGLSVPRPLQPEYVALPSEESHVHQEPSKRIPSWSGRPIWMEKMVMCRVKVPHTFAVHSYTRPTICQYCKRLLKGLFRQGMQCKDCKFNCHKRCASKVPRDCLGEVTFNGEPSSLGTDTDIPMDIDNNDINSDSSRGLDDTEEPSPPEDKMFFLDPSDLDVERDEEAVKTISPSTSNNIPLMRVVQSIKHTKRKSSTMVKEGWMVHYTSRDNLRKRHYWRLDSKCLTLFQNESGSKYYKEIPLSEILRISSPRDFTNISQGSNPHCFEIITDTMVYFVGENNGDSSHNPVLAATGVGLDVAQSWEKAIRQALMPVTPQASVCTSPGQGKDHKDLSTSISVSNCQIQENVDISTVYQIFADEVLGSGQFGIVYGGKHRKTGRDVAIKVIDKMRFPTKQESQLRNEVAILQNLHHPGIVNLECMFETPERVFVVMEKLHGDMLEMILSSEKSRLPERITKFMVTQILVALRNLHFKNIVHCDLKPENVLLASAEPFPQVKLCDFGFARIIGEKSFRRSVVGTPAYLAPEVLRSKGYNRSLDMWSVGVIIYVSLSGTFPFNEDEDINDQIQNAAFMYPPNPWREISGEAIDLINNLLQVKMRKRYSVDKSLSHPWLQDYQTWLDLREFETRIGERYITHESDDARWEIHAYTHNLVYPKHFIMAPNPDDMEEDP

CNc1cccc2cc(C(=O)Nc3ccc(C(=O)O)cc3)c(=O)[nH]c12 — inhibition (enzyme activity, inhibitor; 10 µM): -1%
COc1cc2ncnc(Nc3ccc(Oc4ccccc4)c(C)c3C)c2cc1OC — inhibition (enzyme activity, inhibitor; 1 µM): 8%
O=C(NCc1ncc(C(F)(F)F)cc1Cl)c1ccc2c(c1)C1(CCS(=O)(=O)CC1)[C@H](C1CC1)N2S(=O)(=O)c1ccc(F)cc1 — remaining binding (cell-free assay, competition with immobilised ligand; 1 µM): 100%
c1ccc(CNc2nc(N3CCOc4ccccc43)nc3c2CCCC3)cc1 — inhibition (target engagement in cells, inhibitor, chemoproteomics; 20 mM): 2.8%
Cn1c2c(c3ccc(Cl)c(Cl)c31)C(C#N)C1(CCNCC1)NC2=O (racemic) — ΔTm (thermal stability, DSF; 10 µM): 2.9 °C
O=C(Nc1cnn(-c2csc(C(=O)NC3COC3)c2)c1)Nc1c(F)cccc1Cl — remaining activity (enzyme activity, inhibitor; 5 µM): 105%
Cn1c2c(Cl)c(Cl)ccc2c2cc[nH]c(=O)c21 — ΔTm (thermal stability, DSF; 10 µM): 2.2 °C
CCCCN(CCCC)C(=O)CN1C[C@@H](c2cc(OC)c3c(c2)OCO3)[C@H](C(=O)O)[C@H]1CC(C)(C)CCC — remaining binding (cell-free assay, competition with immobilised ligand; 1 µM): 100%
CC1(C)NC(=O)c2[nH]c3c(Cl)c(Cl)ccc3c2C1C#N (centres unmarked) — ΔTm (thermal stability, DSF; 10 µM): 0.8 °C
O=C1NC(=O)c2cc(Nc3ccc(F)cc3)c(Nc3ccc(F)cc3)cc21 — remaining signal (cell-free assay; 0.5 µM): 96.7%
Nc1ncnc2occ(-c3ccc(NC(=O)Nc4cc(C(F)(F)F)ccc4F)cc3)c12 — remaining signal (cell-free assay, inhibitor; 20 µM): 42%
Cc1ccc(C(=O)NCc2ccsc2)cc1C#Cc1cn(C(C)C)c2ncnc(N)c12 — activity vs control (enzyme activity, inhibitor; 1 µM): 101%
COc1cc(Nc2c(C#N)cnc3cc(OCCCN4CCN(C)CC4)c(OC)cc23)c(Cl)cc1Cl — remaining signal (cell-free assay; 0.5 µM): 42.2%
O=C(NC[C@@H]1[C@H]2CN(C(=O)OCc3cc(C(F)(F)F)cc(C(F)(F)F)c3)C[C@@H]12)c1ccc2[nH]nnc2c1 — remaining binding (cell-free assay, competition with immobilised ligand; 1 µM): 83%
CCN1CCN(Cc2ccc(NC(=O)c3ccc(C)c(Oc4ccnc5[nH]ccc45)c3)cc2C(F)(F)F)CC1 — inhibition (target engagement in cells, inhibitor, chemoproteomics; Huh-7; 1 µM): -12.7%
CC(C)(O)c1cncc(-c2nc3ccc(F)cc3n2C2CC2)c1 — remaining binding (cell-free assay, competition with immobilised ligand; 1 µM): 100%
COc1cccc2c(NCc3ccccc3)nc(-n3c(N)nc4ccccc43)nc12 — inhibition (target engagement in cells, inhibitor, chemoproteomics; 20 mM): -8.9%
O=C(O)c1cc(-c2ccc(C3CCNCC3)cc2)c2ccc(-c3ccc(C(F)(F)F)cc3)cc2c1 — remaining binding (cell-free assay, competition with immobilised ligand; 1 µM): 100%
CC(C)(C)c1nc(-c2cccc(NS(=O)(=O)c3c(F)cccc3F)c2F)c(-c2ccnc(N)n2)s1 — remaining activity (enzyme activity, inhibitor, radiometric; 1 µM): 100%
CSc1cccnc1N1CCN(Cc2nc3ccccc3[nH]2)CC1 — remaining binding (cell-free assay, competition with immobilised ligand; 1 µM): 100%
O=C1Nc2ccc(Cl)cc2C1=Cc1cc(Cl)c(O)c(Cl)c1 — remaining signal (cell-free assay; 0.5 µM): 80.7%
Cc1nc(N2CC[C@@H](O)C2)ncc1-c1cc(C(F)(F)F)cc2[nH]ncc12 — remaining binding (binding, competition with immobilised ligand; 1 µM): 100%
CC(C)(O)[C@H]1CC[C@H](Nc2ccc3ncc(-c4cccc(C(F)(F)F)c4)n3n2)CC1 — remaining activity (enzyme activity, inhibitor; 1 µM): 91.2%
